Source: PubChem
A selection: hits, their analogues and other compounds. The true share with any hit is near 2.1%.
M1 ag: human M1 muscarinic receptor agonists, primary screen, Fluo-8 calcium fluorescence, CHO-K1 cells, HTS. Muscarinic acetylcholine receptor M1 (Homo sapiens), P11229. CHO-K1 hM1, agonist mode; 0% DMSO, 100% acetylcholine EC100. activation, % at 3 µM. 360,000 tested, 0.33% active. AID 588814, 2011;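 active means activation above the run's mean compound activation plus 3 SD, cut at about 16% in these data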;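 further: peak over basal fluorescence ratio within a 140 s kinetic read after compound addition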
Target sequence (P11229 whole entry, looked up): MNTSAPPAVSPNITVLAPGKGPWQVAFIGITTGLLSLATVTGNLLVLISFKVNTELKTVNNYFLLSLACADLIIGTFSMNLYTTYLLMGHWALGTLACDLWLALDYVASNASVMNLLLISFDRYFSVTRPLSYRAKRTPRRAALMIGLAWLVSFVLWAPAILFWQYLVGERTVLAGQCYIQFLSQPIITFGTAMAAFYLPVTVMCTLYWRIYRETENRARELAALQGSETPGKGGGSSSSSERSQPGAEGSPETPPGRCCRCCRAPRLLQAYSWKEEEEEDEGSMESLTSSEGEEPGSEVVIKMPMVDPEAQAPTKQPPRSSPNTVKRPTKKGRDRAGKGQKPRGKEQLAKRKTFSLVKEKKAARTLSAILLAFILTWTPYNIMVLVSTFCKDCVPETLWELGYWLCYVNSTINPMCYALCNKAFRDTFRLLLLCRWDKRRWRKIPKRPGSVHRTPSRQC
M1 antag: human M1 muscarinic receptor antagonists, primary screen, CHO-K1 cells, Fluo-8 calcium fluorescence, 1536-well; inhibition, % at 3 µM; AID 588852, 2011; CHO-K1 hM1, ACh EC80 antagonist; Muscarinic acetylcholine receptor M1 (Homo sapiens), P11229; 360,000 tested, 1.3% active;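 active means percent inhibition above its own plate's cutoff, namely the mean of that plate's compound wells plus 3 SD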;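 further: peak over basal fluorescence ratio during 140 s after agonist addition; 0% = ACh EC80 plus DMSO and 100% = DMSO alone without agonist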
CHRM5 PAM: human M5 muscarinic receptor positive allosteric modulators, primary screen, CHO-K1 cells, Fluo-8 calcium fluorescence. 360,000 tested, 0.3% active. activation, % at 3 µM. AID 624038, 2012. Muscarinic acetylcholine receptor M5 (Homo sapiens), P08912. CHO-K1 hM5, ACh EC20 PAM; 0% = ACh EC20, 100% = ACh EC100;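 active means activation above the run cutoff, the mean activation of all test compounds plus 3 SD, cut at about 18% in these data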
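Test system: CHO-K1 hM5 cells / Doses: single-point, 3 µM nominal / Times: Post-acetylcholine fluorescence recording 140 s / Technique: Fluo-8 calcium fluorescence / Measure: Max/basal fluorescence ratio as % of EC20–EC100 ACh window / Benchmarks: low control EC20 acetylcholine (0%), high control EC100 acetylcholine (100%) / Replicates: one well per compound, no replicates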
CHRM5 antagonist: human M5 muscarinic receptor antagonists, primary screen, CHO cells, Fluo-8 calcium fluorescence | Muscarinic acetylcholine receptor M5 (Homo sapiens), P08912 | CHO-hM5 cells, ACh EC80 | inhibition, % at 3 µM | 360,000 tested, 0.59% active;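 active means inhibition above a per-plate cutoff, the mean of that plate's test compounds plus 3 SD, cut at about 27% in these data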;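 further: 0% = acetylcholine EC80 with DMSO and 100% = DMSO without agonist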
M1 PAM: human M1 muscarinic receptor positive allosteric modulators, primary screen, CHO-K1 cells, Fluo-8 calcium fluorescence, 1536-well. CHO-K1 hM1, ACh EC20; 0% = ACh EC20, 100% = maximal ACh. AID 588819, 2011. activation, % at 3 µM. 360,000 tested, 0.088% active. Muscarinic acetylcholine receptor M1 (Homo sapiens), P11229; in the data active means activation above about 19%, passing the limit was not always enough
CHRM5 agonist: human M5 muscarinic receptor agonists, primary screen, CHO-K1 cells, Fluo-8 calcium fluorescence; Muscarinic acetylcholine receptor M5 (Homo sapiens), P08912; CHO-K1 hM5 cells; 0% DMSO wells, 100% maximal acetylcholine response; activation, % at 3 µM; 360,000 tested, 0.19% active; AID 624037, 2012;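 active means activation above the run's mean over test compounds plus 3 SD, cut at about 23% in these data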;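 further: signal is peak over basal fluorescence ratio across the kinetic read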
* hit, by the source's call; . = no result given.

SMILES	M1 ag	M1 antag	CHRM5 PAM	CHRM5 antagonist	M1 PAM	CHRM5 agonist
O=C1N=C(N2CCN(Cc3ccccc3)CC2)S/C1=C/c1cccs1	-1.8	2.1	3.7	-2.0	6.1	3.4
CCc1ccc(CCC(=O)Nc2sc3c(c2C#N)CCCC3)o1	-6.4	1.5	-7.6	5.7	-3.0	-4.5
CCCC(NC(=O)C(C)Sc1nnnn1C1CC1)c1ccccc1 (configuration not stated)	-0.2	-3.8	3.0	-4.9	7.8	1.6
COc1cccc(N2CCN(CC(=O)Nc3ccccc3C(=O)NCc3ccccc3)CC2)c1	-0.8	34.3*	-29.4	18.1	-11.0	4.2
O=C(NCc1ccccc1)/C(=C\c1ccc([N+](=O)[O-])cc1)NC(=O)c1ccco1	17.0*	-11.2	3.9	0.4	15.1	6.8
C[C@H]1CN([C@@H](C)CO)C(=O)CCCn2nncc2CO[C@@H]1CN(C)Cc1ccc(C(F)(F)F)cc1	-7.4	-18.5	1.4	3.4	8.5	1.0
COc1cc(C2SCC(=O)N2CCCN(C)C)cc(OC)c1OC (configuration not stated)	0.3	28.6*	-4.0	-0.5	-8.9	0.8
Cc1ccc(S(=O)(=O)CCC(=O)OCC(=O)N2CCN(S(=O)(=O)c3ccccc3)CC2)cc1	-4.2	-15.3	2.8	6.3	11.2	-0.9
CCOC(=O)c1[nH]ncc1CN1CCCC(C(=O)c2cccc(OC(C)C)c2)C1 (configuration not stated)	-9.6	1.9	0.6	4.9	-3.1	-3.6
Fc1ccc(NC(=S)Nc2ccccc2OC(F)F)cc1Cl	-2.3	13.4	-16.4	18.3	-5.8	7.3
CCn1c(-c2cc(-c3ccc(C)cc3)nc3ccccc23)n[nH]c1=S	-4.8	-15.7	-32.1	97.9*	7.9	-12.4
O=C(NC1CCCCCCC1)c1c(Cl)cccc1Cl	-6.7	-5.1	0.6	-4.9	-1.3	-4.2
CCN(CC)S(=O)(=O)c1cccc(C(=O)NCC(c2ccccc2)N(C)C)c1 (configuration not stated)	-15.3	55.0*	-17.6	9.2	-35.8	-11.1
COc1ccccc1/C=N/n1c(N)c(C(=O)NC2CCCCC2)c2nc3ccccc3nc21	-2.9	-1.6	-0.7	4.4	10.6	2.1
O=C(COC(=O)Cc1c[nH]c2ccccc12)NC1CCS(=O)(=O)C1 (configuration not stated)	-1.7	27.2*	0.7	4.0	-8.4	1.4
O=[N+]([O-])c1ccc(-n2nncc2-c2ccccc2)cc1	-7.1	-18.0	19.5*	-9.3	2.9	-17.9
Clc1ccc2c(c1)C(N1CCNCC1)Cc1ccccc1S2 (configuration not stated)	-4.2	86.6*	-29.6	96.7*	-25.1	-9.7
O=C1CSC(c2ccc(Cl)cc2Cl)N1c1ccccn1 (configuration not stated)	-9.3	-2.3	-4.1	10.2	6.5	-6.8
CN(C)CCNc1nc(-c2ccccc2F)c2sccc2n1	-7.8	69.8*	-34.0	40.1*	-29.5	-8.9
O=C1C(Cc2ccc(F)cc2)SC(=Nc2ccccc2)N1c1ccccc1 (configuration not stated)	-6.6	-1.9	0.4	-6.4	-7.6	-5.6
CCCN(CCC)CCCOC(=O)c1ccc(Cl)cc1Cl	-3.7	67.9*	-2.1	6.1	-21.3	-9.9
CN(C)CCC=C1c2ccccc2CCc2ccccc21	.	.	-19.3	98.8*	.	-0.5
CC(C)c1cccc(OCCN2CCCC2)c1	-7.8	32.7*	-4.5	3.7	-15.8	-21.8
O=C1CC(=C(c2ccccc2)c2ccccc2)C(=O)N1CCCCN1CCN(c2ccccc2)CC1	-5.0	72.8*	-20.1	9.3	-22.4	-8.2
CCOC(=O)C1CCCN(C(=O)C(C)Oc2ccc(Cl)cc2Cl)C1 (configuration not stated)	21.2*	-2.2	-3.1	-6.6	-7.0	4.7
SMILES	M1 ag	M1 antag	CHRM5 PAM	CHRM5 antagonist	M1 PAM	CHRM5 agonist
COc1cccc(S(=O)(=O)NCc2ccc(C(=O)Nc3ccc(Cl)c(Cl)c3)cc2)c1	-2.5	10.0	-4.8	-5.2	-5.6	-2.6
COc1cc(/C=C2\SC(=S)N(CCC(=O)NC3CCCC3)C2=O)cc(OC)c1OC	-4.7	-2.7	6.4	-2.3	-1.2	-3.1
O=C(CN1CCCC1)NC(c1ccccc1)c1ccccc1	-8.0	68.8*	-13.5	4.8	-26.0	-22.7
COc1ccccc1-c1noc(CCC(=O)Nc2cc(C(F)(F)F)ccc2Cl)n1	-0.5	17.3	19.2*	1.9	-4.3	-0.4
O=Nc1c(O)n(Cc2c(Cl)cccc2Cl)c2ccccc12	36.2*	6.5	-9.1	13.4	-0.7	-1.3
CC(C)(O)CN(C(=O)C(c1ccccc1)c1ccccc1)C1CCCCC1	-5.5	-11.0	-10.9	6.0	1.7	-2.4
O=Nc1c(O)n(Cc2ccc(Cl)cc2Cl)c2ccccc12	6.1	-14.9	4.9	-5.8	15.0	-5.2
CCCCc1cc2ccccc2c(OCCN(C)C)n1	-6.8	56.5*	-39.1	0.2	-27.8	-12.9
Cc1onc(-c2ccccc2)c1C(=O)NNC(=S)NC(=O)c1ccc(Br)cc1	75.0*	7.5	-14.0	-4.8	-18.3	34.6*
O=C(Nc1ccccc1F)C1CCCN1S(=O)(=O)c1ccc(Cl)cc1 (configuration not stated)	-2.3	-5.0	-3.8	13.9	0.1	2.1
Cc1cc[n+](C2=C([O-])c3ccccc3C(=O)/C2=N\S(=O)(=O)c2cccs2)cc1C	-0.7	1.2	4.9	-3.7	9.3	-1.5
COc1ccccc1OCc1ccc(C(=O)N2CCCCC2)o1	-4.7	-7.5	22.2*	22.2	7.4	0.7
COc1ccc(NC(=O)c2cc(-c3ccccn3)nc3ccccc23)cc1S(=O)(=O)N(C)C	-3.1	33.6*	-29.9	15.4	-10.4	2.8
COc1cccc(CN(C)C(=O)c2cccc(S(=O)(=O)NCc3ccccc3)c2)c1OC	1.3	-12.9	-5.7	-4.8	6.5	4.2
